Source: ChEMBL document CHEMBL1212891, “Effect of [6]-shogaol on cytosolic Ca2+ levels and proliferation in human oral cancer cells (OC2)” (J Nat Prod, 2010)
Calls of active or inactive are those of the source. No cut-off for these calls is given here.

Legend:
OC2 [1] = experiment: Activation of phospholipase A2/C in human OC2 cells assessed as increase in intracellular calcium level at 1 uM; assay type: cell-based
How it was run: (§1)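 OC2 cells trypsinized (10^6/mL), recovered 1 h in culture medium, loaded with 2 µM fura-2/AM for 30 min at 25 °C, washed and resuspended in Ca2+-containing buffer pH 7.4 (NaCl 140, KCl 5, MgCl2 1, CaCl2 2, HEPES 5, glucose 5 mM). 0.5 million cells/mL stirred at 25 °C. Ratio of 340/380 nm excitation read at 510 nm emission every 1 s. Calibrated with Triton X-100 and EGTA, Kd 155 nM.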

[2] = (§2) Cytotoxicity in human OC2 cells assessed as decrease in cell viability after 24 hrs by crystal violate assay; assay type: functional, cell-based; details: OC2, 24 h
How it was run: (§3)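 OC2 cells in RPMI with 10% heat-inactivated FCS at 37 °C, 5% CO2. Plated at 1 × 10^4 per well and grown overnight. At about 70% confluence, medium replaced with compound at 0-100 µM from a DMSO stock (final DMSO <0.5%, DMSO as control) for 24 h. Cell number by crystal violet elution, expressed as percent of control. n=5.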

OC2 [3] = experiment: Activation of calcium channel in human OC2 cells assessed as increase in intracellular calcium […] in presence of La3+; assay type: cell-based; how it was run: as §1
OC2 [4] = experiment: Activation of phospholipase A2/C in human OC2 cells assessed as increase in intracellular calcium level at 0.1 uM; assay type: cell-based; how it was run: as §1
OC2 [5] = experiment: Activation of phospholipase A2/C in human OC2 cells assessed as decrease in intracellular calcium release at 100 uM in presence of Calcium entry blocker La3+; assay type: cell-based; how it was run: as §1
OC2 [6] = experiment: as §2; assay type: functional, cell-based; how it was run: as §3
OC2 [7] = experiment: Activation of phospholipase A2/C in human OC2 cells assessed as increase in intracellular calcium level at 100 uM pretreated with phospholipase C inhibitor […] and ATP; assay type: cell-based
OC2 [8] = experiment: Activation of phospholipase A2/C in human OC2 cells assessed as increase in intracellular calcium level at 100 uM in presence of PKC inhibitor GF109203X; assay type: cell-based; how it was run: as §1
OC2 [9] = experiment: Activation of phospholipase A2/C in human OC2 cells assessed as increase in intracellular calcium level at 100 uM in presence of protein kinase C activator PMA
OC2 [10] = experiment: Activation of phospholipase A2/C in human OC2 cells assessed as increase in intracellular calcium level in presence of phospholipase-A2 inhibitor aristolochc acid; assay type: cell-based; how it was run: as §1
OC2 [11] = experiment: Activation of phospholipase A2/C in human OC2 cells assessed as increase in intracellular calcium level at 100 uM in presence of thapsigargin; assay type: cell-based
OC2 [12] = experiment: Activation of phospholipase A2/C in human OC2 cells assessed as increase in intracellular calcium level at 100 uM in presence of PKA inhibitor H89; assay type: cell-based; how it was run: as §1
OC2 [13] = experiment: Activation of phospholipase A2/C in human OC2 cells assessed as increase in intracellular calcium level at 100 uM; assay type: cell-based; how it was run: as §1

COc1ccc([C@@H]2Sc3ccccc3N(CCN(C)C)C(=O)[C@@H]2OC(C)=O)cc1
Activity (OC2 [1]): inactive

CCCCC[C@H](O)CC(=O)CCc1ccc(O)c(OC)c1 [GINGEROL]
IC50 [2]: 74.2 µM

COc1ccc(CCN(C)CCCC(C#N)(c2ccc(OC)c(OC)c2)C(C)C)cc1OC (configuration not stated)
Activity (OC2 [1]): inactive

CCCCC/C=C/C(=O)CCc1ccc(O)c(OC)c1 [SHOGAOL]
Activity (OC2 [3]): inactive
Activity (OC2 [4]): inactive
Activity (OC2 [5]): inactive
IC50 [2]: 15.6 µM
Activity (OC2 [6]): Dose-dependent effect
Activity (OC2 [7]): inactive
Activity (OC2 [8]): Active
Activity (OC2 [9]): Active
Activity (OC2 [10]): inactive
Activity (OC2 [11]): inactive
Activity (OC2 [12]): Active
Activity (OC2 [13]): 68%

COC(=O)C1=C(C)NC(C)=C(C(=O)OCCN(C)Cc2ccccc2)C1c1cccc([N+](=O)[O-])c1 (configuration not stated)
Activity (OC2 [1]): inactive

COC(=O)C1=C(C)NC(C)=C(C(=O)OC)C1c1ccccc1[N+](=O)[O-]
Activity (OC2 [1]): inactive
